High-throughput results deposited in PubChem BioAssay by several laboratories.
PTK2B oligo ant = antagonists of Pyk2 self-association, primary screen, Q293 cells, FERM NanoBiT luminescence, HTS; z-score (the deposit names both 25 µM and 10 µM); stronger effect = lower value; actives 0.83% (n = 99,000);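 active = Z-score of -3 or lower, scaled per plate to the spread of control and sample wells; inactive = z-score above -3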;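 also: negative z-score means lost luminescence so less FERM oligomerization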
Cav32 inh = Cav3.2 calcium influx blockers – cell-based, Fluo-4 calcium fluorescence, FDSS, MLSMR library, primary screen; Voltage-dependent T-type calcium channel subunit alpha-1H (Homo sapiens), O95180; Cav3.2-expressing cells; stronger effect = lower value; B-score at 10 µM; actives 4% (n = 100,000); AID 449739, 2010;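 active = single-dose well whose peak fluorescence ratio is a statistical outlier from its plate by either plate-standardised score or position-corrected B-score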
HIV Rev-RRE inh = HIV-1 Rev-RRE binding inhibitors, primary screen, biochemical, FRET, protein-RNA interaction; inhibition, % at 8 µM; actives 0.79% (n = 97,000); P05866; Rev peptide-RRE RNA binding; AID 704, 2007;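 active = inhibition above the screen-wide mean plus 3 SD, cut at about 35% in these data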;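 also: 0% = median DMSO wells and 100% = median Neomycin B control wells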
Target sequence (P05866 whole entry, looked up): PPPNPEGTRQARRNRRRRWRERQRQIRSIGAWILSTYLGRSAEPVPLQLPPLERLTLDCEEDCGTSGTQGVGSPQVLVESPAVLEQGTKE
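Test system: Cy5-tagged RRE RNA duplex with fluorescein-tagged Rev peptide | Read-out: % inhibition of FRET ratio versus controls | Probe or stimulus: Labelled Rev peptide | Incubation: 5 min RNA-compound premix plus 15 min binding step, 25 °C | Technique: FRET fluorescence readout | Benchmarks: DMSO low control, neomycin B high control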
Measles CPE = compounds protecting cells from measles virus cytopathic effect, primary screen, measles RdRp inhibitor project, single point, MLSMR library, absorbance | Measles virus-infected cells, CPE protection | protection (pct of control), % at 4 µM | actives 1.5% (n = 140,000); in the data active = protection mostly above about 24%, no sharp cut-off; inactive = mostly below about 26%
hDAT+cocaine = changed hDAT dopamine uptake under cocaine IC80, either direction, primary screen, cocaine antagonist project, cell-based, LLC-PK1 hDAT, [14C]-dopamine uptake, MLSMR | Sodium-dependent dopamine transporter (Homo sapiens), Q01959 | LLC-PK1 hDAT cells, [14C]-dopamine uptake with cocaine IC80; actives deviate in either direction | B-score at 10 µM | actives 1.3% (n = 110,000) | AID 449768, 2010;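 active = Z score or B-score, a plate-position-corrected score, falls beyond the plate's 99.7% confidence bounds, in either direction; inactive = both scores lie inside the 99.7% bounds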;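 also: scored against the spread of the other compound wells on the same plate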
Target sequence (Q01959 whole entry, looked up): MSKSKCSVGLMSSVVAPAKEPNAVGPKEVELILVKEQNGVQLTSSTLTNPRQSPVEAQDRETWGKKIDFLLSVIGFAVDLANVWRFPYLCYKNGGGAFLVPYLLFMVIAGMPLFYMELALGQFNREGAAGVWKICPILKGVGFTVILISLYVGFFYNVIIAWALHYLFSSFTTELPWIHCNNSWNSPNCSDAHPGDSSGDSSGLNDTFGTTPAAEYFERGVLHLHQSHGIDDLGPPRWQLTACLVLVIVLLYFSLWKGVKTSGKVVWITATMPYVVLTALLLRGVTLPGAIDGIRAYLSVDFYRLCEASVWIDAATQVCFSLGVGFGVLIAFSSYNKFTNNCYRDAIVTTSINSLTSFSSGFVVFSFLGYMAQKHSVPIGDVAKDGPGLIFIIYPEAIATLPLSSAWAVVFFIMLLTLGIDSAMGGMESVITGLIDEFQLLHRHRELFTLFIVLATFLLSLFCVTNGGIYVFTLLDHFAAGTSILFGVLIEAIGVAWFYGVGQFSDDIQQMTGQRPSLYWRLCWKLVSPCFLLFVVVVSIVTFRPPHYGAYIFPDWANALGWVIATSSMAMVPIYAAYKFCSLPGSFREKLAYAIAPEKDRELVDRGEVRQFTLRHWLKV
Phagocytosis inh = inhibitors of macrophage phagocytosis, primary screen, imaging, J774A.1 cells, IgG beads. J774A.1 macrophage IgG-bead phagocytosis. inhibition, % at 5 µM. actives 0.07% (n = 110,000). AID 1029, 2008;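 active = inhibition above the mean of the plate negative controls plus 5 SD, cut at about 13% in these data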;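 also: phagocytic index as fraction of beads internalized from green versus red external bead signal; plate controls were DMSO negative control for no effect and cytochalasin-D positive control for full effect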
* = called active by the depositor; / = no result shown; [ ] = dose if it differs, or a comment. Compounds with a hit are over-represented: about 5.9% of the library has one in this group of screens.

SMILES | PTK2B oligo ant | Cav32 inh | HIV Rev-RRE inh | Measles CPE | hDAT+cocaine | Phagocytosis inh
CC(=O)Oc1cccc(N2C(=O)C3C4C=CC(C4=C(C)C)C3C2=O)c1 (stereo not given) | 0.35 | 1.6 | 4 | 23 | -9* | 2
N#Cc1cccc(C(c2nnnn2C2CCCC2)N2CCC(Cc3ccccc3)CC2)c1 (stereo not given) | -4.4* | -7* | 6 | -1 | 0.24 | /
CCO/N=C(\C)c1c(O)c(CC)c(-c2ccccc2)n(-c2ccccc2)c1=O | 0.19 | -3.9* | 0 | 21 | 2.7* | /
CC(C)c1ccc(N=c2c([N+](=O)[O-])nn(-c3ccc4c(c3)OCCO4)n2O)cc1 | -4* | -1.3 | 10 | 6 | -0.34 | /
COC(=O)C1N2C(=O)[C@@H](NC(=O)COc3ccccc3)[C@H]2SC1(C)C (stereo not given in full) | / | 0.36 | / | / | -0.025 | /
CCCCNc1oc(-c2cccs2)nc1S(=O)(=O)c1ccccc1 | 0.21 | -3.3* | 13 | 18 | 1.5 | -1
O=C(COC(=O)CCS(=O)(=O)c1ccc(Cl)cc1)NCCc1ccccc1 | / | / | / | 17 | / | 26
CCc1cccc2c(C(=O)COC(=O)c3ccccc3)c[nH]c12 | / | / | / | 28* | / | -7
N#C/C(=C/c1ccc(N2CCOCC2)o1)c1ccc(Br)cc1 | -0.12 | -3.4 | 123*[fluorescence artefact?] | 8 | -1.3 | -4
CC#CCN1c2ccccc2[C@]23C[C@@H](C(=O)OC)N(C(=O)c4ccco4)C2=NC(C(=O)OC)=C(C(=O)OC)[C@H]13 | / | -1.3 | / | / | -0.046 | /
COc1ccc(C(NC(=O)C2CCCCC2)c2c(O)ccc3ccccc23)cc1 (stereo not given) | / | / | / | 2 | / | -11
Cc1[nH]c2ccccc2c1/C=C/c1cc[n+](C)cc1 | -1.5 | / | 138*[fluorescence artefact?] | 29 | / | /
CN(c1ccccc1C(=O)Nc1cccc(Cl)c1Cl)S(C)(=O)=O | 0.17 | 1 | 7 | 2 | 0.39 | -1
COc1ccc(OC)c(NC(=O)CSc2nnnn2-c2ccc3c(c2)OCO3)c1 | -0.36 | 0.34 | 2 | 6 | -3.5* | 0
CCCC(=O)OC(C(=O)Nc1cc(C(F)(F)F)ccc1Cl)c1ccccc1 (stereo not given) | -0.43 | / | / | 4 | / | -5
O=C(COC(=O)c1cccc(S(=O)(=O)N2CCc3ccccc32)c1)Nc1ncc(Cl)cc1Cl | / | / | / | 6 | / | -5
CCOC(=O)CN1C(=O)C(O)(CC(=O)c2ccc3c(c2)CCCC3)c2ccccc21 (stereo not given) | 0.43 | -7.3* | -1 | 6 | 1.1 | /
CSc1nnc(-c2sc3cc(C(F)(F)F)cnc3c2-c2ccccc2)n1C | -3.1* | 2.1 | 4 | 3 | -0.15 | 0
Cc1ccsc1C1Nc2ccccc2C(=O)N1O (stereo not given) | / | / | / | 7 | / | -2
Cn1c(=O)c(C(=O)CCl)c(N)n(CC2CC2)c1=O | / | 0.4 | / | 1 | -1.1 | /
COc1ccc(-c2nnc(SCC(=O)Nc3cc(S(=O)(=O)N4CCCCC4)ccc3Cl)n2N)cc1 | / | / | / | 16 | / | -1
COC(=O)c1ccc(C(c2c(N)n(CC(C)C)c(=O)[nH]c2=O)N2CCN(c3ccccc3)CC2)cc1 (stereo not given) | -0.59 | -5.9* | 7 | 2 | 0.89 | -1
CNC(=S)N1N=C(c2ccc(Br)cc2)CC1c1ccc(Br)cc1 (stereo not given) | -0.11 | -6.7* | 2 | 4 | 0.44 | 0
Cn1nccc1C(=O)OCC(=O)Nc1nc(-c2ccccc2)cs1 | -0.12 | -3.8* | / | 9 | -0.53 | 0
CCOCCCNc1nc2ccccc2[nH]1 | -0.9 | 0.0061 | 4 | 46* | -0.87 | 0
SMILES | PTK2B oligo ant | Cav32 inh | HIV Rev-RRE inh | Measles CPE | hDAT+cocaine | Phagocytosis inh
Cc1ccc(N(C(=O)Cn2nnc(-c3ccccc3)n2)C(C(=O)NC2CCCCC2)c2ccccn2)cc1C (stereo not given) | / | / | / | 4 | / | -9
COc1ccc2nc(NC(=O)C3CCN(S(=O)(=O)c4cccc5nsnc45)CC3)sc2c1 | -3.4* | -0.39 | 0 | 1 | -0.15 | /
CCOc1ccccc1C(=O)N[C@H](C(=O)OCc1cc([N+](=O)[O-])cc2c1OCOC2)C(C)C | / | / | / | 4 | / | -3
CCCCCC(=O)NC(NC(=S)Nc1ccc(S(N)(=O)=O)cc1)C(Cl)(Cl)Cl (stereo not given) | 0.18 | 1.7 | -3 | 6 | -3.6* | /
CCc1cc2cc3c(cc2nc1SCC(=O)N1CCN(C(=O)c2ccco2)CC1)OCO3 | 0.05 | -0.19 | -1 | 12 | 1.3 | -1
CCCn1c2ccccc2c2nc3ccccc3nc21 | -1.1 | 0.63 | 12 | 14 | -0.015 | -2
CCOC(=O)c1c(C)c(C(=O)Nc2ccccc2)c(C)n1CC | 0.72 | / | 0 | 6 | / | -2
COc1ccc(/C(O)=C/c2nc3ccc(C(=O)NCCc4cccc(C)c4)cc3[nH]c2=O)cc1OC | / | / | / | 14 | / | -9
COc1ccccc1OCCn1c(C(C)O)nc2ccccc21 (stereo not given) | 0.23 | -1 | 2 | 76* | -0.9 | -1
CCOC(=O)CC(=O)Nc1ccc(Br)cc1C(=O)O | -0.25 | 1.1 | 1 | 20 | 0.42 | -1
COc1ccc(N2CCN(c3c(S(=O)(=O)c4ccccc4)cnc4ccc(OC)cc34)CC2)cc1 | / | / | / | 23* | / | -8
c1ccc2sc(N3CCOCC3)nc2c1 | 0.05 | 0.8 | 3 | 11 | 0.41 | /
Cc1ccc(-c2nc(N)sc2CC(=O)OCC(=O)NCC2CCCO2)cc1 (stereo not given) | / | / | / | 9 | / | 2
COc1ccc(/C=C/C(=O)Nc2cccc(N3CCOCC3)c2)cc1OC | / | / | / | 4 | / | -4
O=C1c2ccccc2C(=O)N1CC1c2ccccc2CCN1C(=O)C1CCCCC1 (stereo not given) | 2.6 | -2.5 | 14 | 9 | 0.011 | 0
Cc1cc(C)nc(SCc2nnc(SCC(=O)Nc3ccc(C)c(C)c3)n2Cc2ccco2)n1 | -0.51 | -8* | 1 | 29 | 2.6 | -1
COc1ccccc1NS(=O)(=O)c1cccc(C(=O)OCc2nc3ccccc3s2)c1 | / | / | / | 7 | / | -6
COC(=O)c1cc(NS(=O)(=O)c2ccc(N3CCC(C)CC3)c([N+](=O)[O-])c2)cc(C(=O)OC)c1 | -0.48 | / | / | 14 | / | -1
CCCN(CC(=O)Nc1c(C)cccc1CC)C(=O)SCC | -0.62 | -0.92 | 6 | 11 | -0.33 | 1
Cc1cc(C)nc(N(C#N)CCOc2ccc(Cl)cc2)n1 | -4.2* | -1.3 | 6 | 19 | -1.8 | /
CCCc1ccc(OCc2ccc(C(=O)N3CCN(c4ccccn4)CC3)o2)c(OC)c1 | -0.52 | -4.9* | 7 | 3 | 0.66 | -6
